Active and inactive are the calls of the source. The calls are words filed in the database; no cut-off is given here.
Experiments:
HL-60 = test: Antiproliferative activity against human HL60 cells after 48 hrs by MTT assay; type: functional, cell-based; settings: HL-60, 48 h
How it was run: (§1)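 Cells seeded at 5.0×10^3 per well and exposed to a range of compound concentrations for 48 h. MTT (2.5 mg/mL solution) was then added for 4 h, formazan was dissolved in DMSO, and OD was read at 570 nm. HL-60 was grown in RPMI-1640 with 10% FBS, the other lines in DMEM with 10% FBS, at 37 °C and 5% CO2. Triplicates; IC50 taken from mean OD versus concentration curves.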

[1] = Binding affinity to hairpin duplex DNA (unknown origin) at 40 uM by SPR method
How it was run: (§2)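 SPR: biotinylated HTG21 or hairpin DNA (200 nM) was folded in 50 mM Tris-HCl pH 7.4 with 100 mM KCl and captured to about 1,000 RU on an NLC chip against a blank reference cell. Ligand at 0.625–40 µM was injected at 25 µL/min (400 s association, 300 s dissociation) at 25 °C. The chip was regenerated with 1 M KCl and blank sensorgrams were subtracted.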

Quadruplex DNA [2] = test: Stabilization of F21T telomeric G-quadruplex DNA (unknown origin) assessed as change in melting temperature at 1 uM by FRET assay; type: nucleic-acid assay
How it was run: (§3)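 FRET melting: 0.2 µM F21T or F10T (FAM/TAMRA-labelled), with or without 1.0 µM ligand, in 10 mM Tris-HCl pH 7.4 with 60 mM KCl. Excitation 470 nm, emission 530 nm, read every 1 °C from 37–99 °C at 1 °C/min with a 30 s hold. ΔTm = Tm(DNA+ligand) − Tm(DNA).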

HeLa = test: Antiproliferative activity against human HeLa cells after 48 hrs by MTT assay; type: functional, cell-based; how it was run: as §1
[3] = Stabilization of F10T hairpin duplex DNA (unknown origin) assessed as change in melting temperature at 1 uM by FRET assay; how it was run: as §3
A549 = test: Antiproliferative activity against human A549 cells after 48 hrs by MTT assay; type: functional, cell-based; settings: A549, 48 h; how it was run: as §1
SiHa = test: Antiproliferative activity against human SiHa cells after 48 hrs by MTT assay; type: functional, cell-based; how it was run: as §1
U2OS = test: Antiproliferative activity against human U2OS cells after 48 hrs by MTT assay; type: functional, cell-based; how it was run: as §1
Quadruplex DNA [4] = test: Binding affinity to HTG21 telomeric G-quadruplex DNA (unknown origin) by SPR method; type: nucleic-acid assay; how it was run: as §2
Quadruplex DNA [5] = test: Stabilization of F21T telomeric G-quadruplex DNA (unknown origin) at 1 uM in presence of non-fluorescent duplex DNA ds26 by FRET assay; type: nucleic-acid assay
How it was run: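 Competition FRET: 0.2 µM F21T with 1 µM ligand, plus or minus unlabelled duplex ds26 at 3 µM (15-fold) or 10 µM (50-fold), in 10 mM Tris-HCl pH 7.4 with 60 mM KCl. Melting monitored at 470/530 nm over 37–99 °C.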

SMILES | IC50 (HL-60) [µM] | Activity [1] | ΔTm (Quadruplex DNA [2]) [°C] | IC50 (HeLa) [µM] | ΔTm [3] [°C] | IC50 (A549) [µM] | IC50 (SiHa) [µM] | IC50 (U2OS) [µM] | Kd (Quadruplex DNA [4]) [µM] | Activity (Quadruplex DNA [5])
CN(C)CCCN(C)c1cc2c(cc1F)/C(=C/c1nc3cc(N4CCN(C)CC4)c(F)cc3c(=O)[nH]1)C(=O)N2 | 3.2 | inactive | 15.6 | 12.8 | 0.2 | 10.4 | 3.5 | 9.4 | > 40 | 
CN(C)CCCNc1cc2nc(/C=C3\C(=O)Nc4ccccc43)[nH]c(=O)c2cc1F | 3.2 | inactive | 11.8 | 13.4 | 0.2 | 14.8 | 17.1 | 18.7 | > 40 | 
CN(C)CCCNc1cc2nc(/C=C3\C(=O)Nc4cc(N5CCOCC5)c(F)cc43)[nH]c(=O)c2cc1F | 3.4 | inactive | 11.9 | 30.1 | 0.1 | > 50 | > 50 | > 50 | > 40 | 
CN1CCN(c2cc3c(cc2F)/C(=C/c2nc4cc(N5CCN(C)CC5)c(F)cc4c(=O)[nH]2)C(=O)N3)CC1 | 12.3 | inactive | 12.2 | > 50 | 0.1 | > 50 | > 50 | > 50 | > 40 | 
O=C1Nc2cc(N3CCOCC3)c(F)cc2/C1=C/c1nc2cc(NCCCN3CCOCC3)c(F)cc2c(=O)[nH]1 | > 50 | inactive | 5.2 | > 50 | 0.2 | > 50 | > 50 | > 50 | > 40 | 
CN1CCN(c2cc3c(cc2F)/C(=C/c2nc4cc(NCCCn5ccnc5)c(F)cc4c(=O)[nH]2)C(=O)N3)CC1 | > 50 | inactive | 11.5 | > 50 | 0.5 | > 50 | > 50 | > 50 | 21 | 
CN1CCN(c2cc3c(cc2F)/C(=C/c2nc4cc(NCCN5CCCC5)c(F)cc4c(=O)[nH]2)C(=O)N3)CC1 | 2.7 | inactive | 22.7 | 10.5 | 0.1 | 5.6 | 9.3 | 7.1 | 21 | 
O=C1Nc2ccccc2/C1=C/c1nc2cc(NCCCN3CCOCC3)c(F)cc2c(=O)[nH]1 | > 50 | inactive | 8.6 | > 50 | 0.1 | > 50 | > 50 | > 50 | > 40 | 
CCN(CC)CCCNc1cc2nc(/C=C3\C(=O)Nc4cc(N5CCN(C)CC5)ccc43)[nH]c(=O)c2cc1F | 5.4 | inactive | 20.6 | 10 | 0.2 | 2.3 | 2.8 | 7.6 | 7.4 | 
CN1CCN(c2ccc3c(c2)NC(=O)/C3=C\c2nc3cc(NCCN4CCCCC4)c(F)cc3c(=O)[nH]2)CC1 | 2.8 | inactive | 18.7 | 20.5 | 0.2 | 1.8 | 5.4 | 3.6 | > 40 | 
CN(C)CCCN(CCCN(C)C)c1cc2nc(/C=C3\C(=O)Nc4ccccc43)[nH]c(=O)c2cc1F | 16.1 | inactive | 12.6 | 48.6 | 0.2 | > 50 | 10.1 | > 50 | 23 | 
CCN(CC)CCCNc1cc2nc(/C=C3\C(=O)Nc4cc(N5CCN(C)CC5)c(F)cc43)[nH]c(=O)c2cc1F | 5.7 | inactive | 25.3 | 9.6 | 0.1 | 6.1 | 7.9 | 10.2 | 4.9 | 
CN1CCN(c2cc3c(cc2F)/C(=C/c2nc4cc(NCCCN5CCCC5)c(F)cc4c(=O)[nH]2)C(=O)N3)CC1 | 2.9 | inactive | 23.6 | 9 | 0.3 | 25.3 | 9.4 | 16.4 | 7.9 | 
CN(C)CCCNc1c2ccccc2nc2c1[nH]c1ccccc12 |  |  | 11.6 |  | 5.2 |  |  |  |  | inactive
CN(C)CCCNc1cc2nc(/C=C3/C(=O)Nc4ccccc43)n(CCCN(C)C)c(=O)c2cc1F | 8.2 | inactive | 9.2 | 27.1 | 0.1 | 18.2 | 30.5 | 28.4 | > 40 | 
CN(C)CCCNc1ccc2c(=O)[nH]c(/C=C3\C(=O)Nc4cc(N5CCN(C)CC5)ccc43)nc2c1 | 4.3 | inactive | 16.5 | 49 | 0.1 | 19 | 11.5 | 14.1 | > 40 | 
CCN(CC)CCCNc1cc2nc(/C=C3\C(=O)Nc4cc(N5CCOCC5)c(F)cc43)[nH]c(=O)c2cc1F | 4.2 | inactive | 9 | 34.3 | 0.1 | > 50 | 43.6 | 32.4 | > 40 | 
CCN(CC)CCCNc1cc2nc(/C=C3\C(=O)Nc4ccccc43)[nH]c(=O)c2cc1F | 7.5 | inactive | 10 | > 50 | 0.1 | 8.6 | 23.4 | 12.6 | > 40 | 
CCN(CC)CCCN1C(=O)/C(=C\c2nc3cc(N4CCN(C)CC4)c(F)cc3c(=O)[nH]2)c2ccccc21 | 13.2 | inactive | 5.8 | > 50 | 0.3 | > 50 | > 50 | > 50 | > 40 | 
O=C1Nc2cc(N3CCOCC3)c(F)cc2/C1=C/c1nc2cc(NCCCN3CCCC3)c(F)cc2c(=O)[nH]1 | 3.8 | inactive | 8.4 | > 50 | 0.3 | > 50 | 42.5 | > 50 | > 40 | 
CN1CCN(c2ccc3c(c2)NC(=O)/C3=C\c2nc3cc(NCCN4CCCC4)c(F)cc3c(=O)[nH]2)CC1 | 3.6 | inactive | 18.6 | 17.4 | 0.2 | 4.1 | 10.9 | 6.4 | > 40 | 
CN(C)CCNc1cc2nc(/C=C3\C(=O)Nc4cc(N5CCN(C)CC5)ccc43)[nH]c(=O)c2cc1F | 7.8 | inactive | 18 | 15.7 | 0.2 | 2.2 | 3.4 | 6.3 | > 40 | 
CN1CCN(CCCNc2cc3nc(/C=C4\C(=O)Nc5cc(N6CCN(C)CC6)c(F)cc54)[nH]c(=O)c3cc2F)CC1 | 3.3 | inactive | 19.8 | 8.8 | 0.1 | 9.7 | 2.8 | 12.7 | 9.6 | 
CCN(CC)CCNc1cc2nc(/C=C3\C(=O)Nc4cc(N5CCN(C)CC5)c(F)cc43)[nH]c(=O)c2cc1F | 1.7 | inactive | 23.1 | 9 | 0.3 | 6.1 | 12.4 | 8.2 | 22 | 
CN(C)CCCNc1cc2nc(/C=C3\C(=O)Nc4cc(N(C)CCCN(C)C)c(F)cc43)[nH]c(=O)c2cc1F | 6.5 | inactive | 18.2 | 7.1 | 0.3 | 14.3 | 2.9 | 8.3 | 18 | 
CN(C)CCCN(C)c1cc2c(cc1F)/C(=C/c1nc3cc(NCCN(C)C)c(F)cc3c(=O)[nH]1)C(=O)N2 | 5.6 | inactive | 20.1 | 22.6 | 0.3 | 12.4 | 7.6 | 9.2 | 14 | 

From ChEMBL document CHEMBL4177752, “Discovery of Novel Schizocommunin Derivatives as Telomeric G-Quadruplex Ligands That Trigger Telomere Dysfunction and the Deoxyribonucleic Acid (DNA) Damage Response” (J Med Chem, 2018)
